Experiments:
[1] = Cytotoxicity against HEK293T cells assessed as reduction in cell viability after 24 hrs by cell titer-glo luminescent cell viability assay; format: cell-based, HEK-293T; conditions: human
In short: (§1)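 HEK 293T cells, 3 × 10⁴/well, seeded overnight, then exposed 24 h to compound (0.01–100 μM, triplicate) in DMEM pH 6.8 with 10% FBS. Viability read by CellTiter-Glo luminescence. Normalized to untreated (100%) and medium blank (0%); CC50 by five-parameter curve fit.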

Chikungunya virus [2] = assay: Antiviral activity against Chikungunya virus infected in HEK293T cells assessed as reduction of infectivity measured at 24 hrs postinfection by gaussia luciferase reporter gene assay; format: functional, cell-based; conditions: HEK-293T
[3] = Cytotoxicity against HEK293T cells assessed as cell viability at antiviral EC50 after 24 hrs by cell titer-glo luminescent cell viability assay; format: cell-based, HEK-293T; conditions: human, read-out: Activity; in short: as §1
Chikungunya virus [4] = assay: Antiviral activity against wild type Chikungunya virus IMT infected in HEK293T cells assessed as inhibition of infectivity measured at 24 hrs postinfection by FITC/DAPI staining based array scan VTI HCS reader analysis; format: functional, cell-based; conditions: HEK-293T
[5] = Selectivity index, ratio of CC50 for HEK293T cells to EC50 for Chikungunya virus infected in HEK293T cells; format: toxicity, cell-based, HEK-293T; conditions: human, read-out: Ratio CC50/EC50

Row | Structure (SMILES) | CC50 at 24 h [1] | EC50 (Chikungunya virus [2]) | viability at 24 h [3] | EC50 (Chikungunya virus [4]) | inhibition (Chikungunya virus [4]) | selectivity ratio [5]
1 | COc1ccc(Cn2c(C(=O)NC(C)c3ccccc3)cc3sccc32)cc1 (configuration not stated) | > 100 µM | > 100 µM | > 80% |  |  | 
2 | COc1ccc(Cn2c(C(=O)O)cc3sccc32)cc1 | > 100 µM | > 100 µM | > 80% |  |  | 
3 | COc1ccc(Cn2c(C(=O)N3CCN(Cc4ccccc4)CC3)cc3sc(C(=O)c4ccccc4)cc32)cc1 | > 100 µM | > 100 µM | > 80% |  |  | 
4 | CCCNC(=O)C1CCN(C(=O)c2cc3sc(CNC(C)c4ccccc4)cc3n2Cc2ccc(OC)cc2)CC1 (configuration not stated) | 33.9 µM | 8.44 µM | > 80% | 13.5 µM | Dose-dependent effect | 4
5 | COc1ccc(Cn2c(C(=O)N3CCN(Cc4ccccc4)CC3)cc3sc(-c4ccccc4)cc32)cc1 | > 100 µM | 42.4 µM | > 80% |  |  | > 2.4
6 | COc1ccc(Cn2c(C(=O)N3CCC(C(=O)NCCc4ccccc4)CC3)cc3sccc32)cc1 | > 100 µM | 11.1 µM | > 80% |  |  | > 9
7 | COc1ccc(Cn2c(C(=O)N3CCN(Cc4ccccc4)CC3)cc3sc(C(C)=O)cc32)cc1 | > 100 µM | 17 µM | > 80% |  |  | > 5.9
8 | COc1ccc(Cn2c(C(=O)N3CCN(Cc4ccccc4)CC3)cc3sccc32)cc1 | > 100 µM | 41.7 µM | > 80% |  |  | > 2.4
9 | COc1ccc(Cn2c(C(=O)N3CCC(C(=O)NC4CC4)CC3)cc3sccc32)cc1 | 21.4 µM | 7.59 µM | > 80% | 5.59 µM | Dose-dependent effect | 2.8
10 | CCCNC(=O)C1CCN(C(=O)c2c(CNCc3ccccc3)c3sccc3n2Cc2ccc(OC)cc2)CC1 | 77.6 µM | 15.4 µM | > 80% |  |  | 5
11 | COc1ccc(Cn2c(C(=O)N3CCOCC3)cc3sccc32)cc1 | > 100 µM | 79.7 µM | > 80% |  |  | > 1.3
12 | CCCNC(=O)C1CCN(C(=O)c2cc3sccc3n2Cc2ccc(OC)cc2)CC1 | 18.8 µM | 7 µM | > 80% | 6.55 µM | Dose-dependent effect | 2.7
13 | COc1ccc(Cn2c(C(=O)NCc3ccccc3)cc3sccc32)cc1 | > 100 µM | > 100 µM | > 80% |  |  | 
14 | CCCNCc1c(C(=O)N2CCC(C(=O)NCCC)CC2)n(Cc2ccc(OC)cc2)c2ccsc12 | > 100 µM | 27.7 µM | > 80% |  |  | > 3.6
15 | COc1ccc(Cn2c(C(=O)N3CCC(C(=O)NCc4cccc(Br)c4)CC3)cc3sccc32)cc1 | > 100 µM | 10.9 µM | > 80% |  |  | > 9.2
16 | COc1ccc(Cn2c(C(=O)N3CCC(C(=O)NC(C)c4ccccc4)CC3)cc3sccc32)cc1 (configuration not stated) | > 100 µM | 13 µM | > 80% |  |  | > 7.7
17 | CCOC(=O)c1cc2sccc2n1Cc1ccc(OC)cc1 | > 100 µM | > 100 µM | > 80% |  |  | 
18 | COc1ccc(Cn2c(C(=O)N3CCNCC3)cc3sccc32)cc1 | > 100 µM | 32.5 µM | > 80% |  |  | > 3.1
19 | COc1ccc(Cn2c(C(=O)N3CCC(C(=O)NCCC(C)C)CC3)cc3sccc32)cc1 | 30.9 µM | 11 µM | > 80% |  |  | 2.8
20 | COc1ccc(Cn2c(C(=O)N3CCN(Cc4ccccc4)CC3)c(COCc3ccccc3)c3sccc32)cc1 | > 100 µM | > 100 µM | > 80% |  |  | 

Row | Structure (SMILES) | CC50 at 24 h [1] | EC50 (Chikungunya virus [2]) | viability at 24 h [3] | EC50 (Chikungunya virus [4]) | inhibition (Chikungunya virus [4]) | selectivity ratio [5]
21 | COc1ccc(Cn2c(C(=O)N3CCC(C(=O)O)CC3)cc3sccc32)cc1 | > 100 µM | > 100 µM | > 80% |  |  | 
22 | CCOC(=O)C1CCN(C(=O)c2cc3sccc3n2Cc2ccc(OC)cc2)CC1 | 39 µM | 13.1 µM | > 80% |  |  | 3
23 | COc1ccc(Cn2c(C(N)=O)cc3sccc32)cc1 | > 100 µM | 36 µM | > 80% |  |  | > 2.8
24 | COc1ccc(Cn2c(C(=O)N3CCC(C(=O)NCc4ccccc4)CC3)cc3sccc32)cc1 | > 100 µM | 12.3 µM | > 80% |  |  | > 8.1
25 | COc1ccc(Cn2c(C(=O)N3CCC(C(N)=O)CC3)cc3sccc32)cc1 | > 100 µM | 70.9 µM | > 80% |  |  | > 1.4
26 | COc1ccc(Cn2c(C(=O)N3CCCC3)cc3sccc32)cc1 | > 100 µM | 35.4 µM | > 80% |  |  | > 2.8
27 | COc1ccc(Cn2c(C(=O)N3CCCCC3)cc3sccc32)cc1 | > 100 µM | 49.7 µM | > 80% |  |  | > 2
28 | CCCNCc1cc2c(cc(C(=O)N3CCC(C(=O)NCCC)CC3)n2Cc2ccc(OC)cc2)s1 | > 100 µM | 40 µM | > 80% |  |  | > 2.5
29 | COc1ccc(Cn2c(C(=O)N3CCN(Cc4ccccc4)CC3)cc3sc(COCc4ccccc4)cc32)cc1 | > 100 µM | > 100 µM | > 80% |  |  | 
30 | CCCNC(=O)C1CCN(C(=O)c2cc3sc(CNCc4ccccc4)cc3n2Cc2ccc(OC)cc2)CC1 | 46.8 µM | 11.2 µM | > 80% |  |  | 4.2
31 | CCCCC(=O)C1CCN(C(=O)c2cc3sccc3n2Cc2ccc(OC)cc2)CC1 | 38.9 µM | 13.3 µM | > 80% |  |  | 2.9
32 | CCCNC(=O)C1CCN(C(=O)c2c(CO)c3sccc3n2Cc2ccc(OC)cc2)CC1 | > 100 µM | 47.6 µM | > 80% |  |  | > 2.1
33 | COc1ccc(Cn2c(C(=O)N3CCN(Cc4ccccc4)CC3)c(CNC(C)c3ccccc3)c3sccc32)cc1 (configuration not stated) | > 100 µM | 23 µM | > 80% |  |  | > 4.3
34 | COc1ccc(Cn2c(C(=O)N3CCC(C(=O)NCC4CC4)CC3)cc3sccc32)cc1 | 24.6 µM | 10.4 µM | > 80% |  |  | 2.4
35 | CCCNC(=O)C1CCN(C(=O)c2cc3sc(C(C)=O)cc3n2Cc2ccc(OC)cc2)CC1 | > 100 µM | 20.9 µM | > 80% |  |  | > 4.8
36 | CCCNC(=O)C1CCN(C(=O)c2cc3sc(C(=O)c4ccccc4)cc3n2Cc2ccc(OC)cc2)CC1 | > 100 µM | > 100 µM | > 80% |  |  | 
37 | CCCNC(=O)c1cc2sccc2n1Cc1ccc(OC)cc1 | > 100 µM | > 100 µM | > 80% |  |  | 
38 | CCCNC(=O)C1CCN(C(=O)c2c(CNC(C)c3ccccc3)c3sccc3n2Cc2ccc(OC)cc2)CC1 (configuration not stated) | 57.5 µM | 11.9 µM | > 80% |  |  | 4.8
39 | CCN(CC)C(=O)c1cc2sccc2n1Cc1ccc(OC)cc1 | > 100 µM | 49.6 µM | > 80% |  |  | > 2

— ChEMBL document CHEMBL3739406, “Trisubstituted Thieno[3,2-b]pyrrole 5-Carboxamides as Potent Inhibitors of Alphaviruses” (J Med Chem, 2015)
